We go through 29 molecules from PubChem BioAssay AID588560 (The Scripps Research Institute Molecular Screening Center, 2011).

Holding throughout (assay): single-point PAD isozyme panel inhibition – biochemical, colorimetric, BAEE substrate, recombinant enzymes, selectivity assay for PAD4 inhibitor project, late-stage follow-up (AID 588560)
Experiment [1] has as its target Protein-arginine deiminase type-1 (Homo sapiens) (UniProt Q9ULC6). The settings on record: recombinant PAD1-4, BAEE citrulline colorimetric, 15 min; PAD1; at 10 µM; stronger effect = higher value. Put shortly: (§1)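 assay system = recombinant PAD1, PAD2, PAD3 or PAD4 enzyme, one isozyme per assay | medium = Tris pH 7.6 buffer with CaCl2 and DTT | schedule = 15 min enzyme–compound preincubation plus 15 min substrate reaction, both 37 °C | detection = colorimetric citrulline detection with diacetyl monoxime/thiosemicarbazide, absorbance 540 nm | control set = DMSO-treated enzyme as uninhibited reference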

The target of experiment [2] is Protein-arginine deiminase type-2 (Homo sapiens) (UniProt Q9Y2J8). The settings on record: recombinant PAD1-4, BAEE citrulline colorimetric, 15 min; PAD2; at 10 µM; stronger effect = higher value. Put shortly:
as §1

In experiment [3] the target is Protein-arginine deiminase type-3 (Homo sapiens) (UniProt Q9ULW8). Particulars: recombinant PAD1-4, BAEE citrulline colorimetric, 15 min; PAD3; at 10 µM; stronger effect = higher value. In short, it runs like this: as §1
Chain of Protein-arginine deiminase type-3 (Homo sapiens) (Q9ULW8 whole entry, looked up): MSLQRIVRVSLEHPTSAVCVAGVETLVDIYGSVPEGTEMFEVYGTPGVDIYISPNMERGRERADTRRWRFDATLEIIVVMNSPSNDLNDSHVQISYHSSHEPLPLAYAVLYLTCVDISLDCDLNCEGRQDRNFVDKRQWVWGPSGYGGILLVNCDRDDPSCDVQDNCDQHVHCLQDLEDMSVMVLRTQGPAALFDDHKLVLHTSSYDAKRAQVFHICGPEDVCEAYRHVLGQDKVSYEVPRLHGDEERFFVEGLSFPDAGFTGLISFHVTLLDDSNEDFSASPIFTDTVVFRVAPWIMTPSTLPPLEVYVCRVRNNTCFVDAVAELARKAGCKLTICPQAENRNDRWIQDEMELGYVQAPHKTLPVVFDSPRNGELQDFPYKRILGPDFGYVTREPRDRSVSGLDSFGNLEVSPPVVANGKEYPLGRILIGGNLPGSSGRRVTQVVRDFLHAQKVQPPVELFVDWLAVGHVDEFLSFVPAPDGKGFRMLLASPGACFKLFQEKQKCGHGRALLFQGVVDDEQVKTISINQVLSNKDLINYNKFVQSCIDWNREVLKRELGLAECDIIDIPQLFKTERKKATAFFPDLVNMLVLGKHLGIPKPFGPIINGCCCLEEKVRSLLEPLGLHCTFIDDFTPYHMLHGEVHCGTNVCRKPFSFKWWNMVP
Experiment [4] addresses Protein-arginine deiminase type-4 (Homo sapiens) (UniProt Q9UM07). The settings on record: recombinant PAD1-4, BAEE citrulline colorimetric, 15 min; PAD4; at 10 µM; stronger effect = higher value. In short, it runs like this: as §1

Activity calls are given as the source filed them.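 The calls were made as follows: active = inhibition of 50% or more against any one of four protein arginine deiminase enzymes; inactive = the rest.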

Chain of Protein-arginine deiminase type-2 (Homo sapiens) (Q9Y2J8 whole entry, looked up): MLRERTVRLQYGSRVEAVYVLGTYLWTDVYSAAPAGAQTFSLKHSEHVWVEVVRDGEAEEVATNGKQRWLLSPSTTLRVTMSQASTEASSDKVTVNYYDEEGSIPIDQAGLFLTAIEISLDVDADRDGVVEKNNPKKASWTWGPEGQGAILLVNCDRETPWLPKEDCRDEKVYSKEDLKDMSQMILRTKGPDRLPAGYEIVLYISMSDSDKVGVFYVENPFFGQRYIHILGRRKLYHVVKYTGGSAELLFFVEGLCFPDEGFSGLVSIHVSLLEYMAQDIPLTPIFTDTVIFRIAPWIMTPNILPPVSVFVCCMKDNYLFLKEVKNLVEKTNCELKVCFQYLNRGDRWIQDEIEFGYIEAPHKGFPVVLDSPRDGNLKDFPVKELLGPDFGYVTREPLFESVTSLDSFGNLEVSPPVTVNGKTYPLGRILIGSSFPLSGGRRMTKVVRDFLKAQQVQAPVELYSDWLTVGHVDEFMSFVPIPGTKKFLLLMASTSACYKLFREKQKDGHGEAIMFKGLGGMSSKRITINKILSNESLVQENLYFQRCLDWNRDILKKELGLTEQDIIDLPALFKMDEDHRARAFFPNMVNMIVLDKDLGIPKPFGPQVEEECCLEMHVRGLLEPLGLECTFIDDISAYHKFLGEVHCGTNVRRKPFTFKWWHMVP
Chain of Protein-arginine deiminase type-4 (Homo sapiens) (Q9UM07 whole entry, looked up): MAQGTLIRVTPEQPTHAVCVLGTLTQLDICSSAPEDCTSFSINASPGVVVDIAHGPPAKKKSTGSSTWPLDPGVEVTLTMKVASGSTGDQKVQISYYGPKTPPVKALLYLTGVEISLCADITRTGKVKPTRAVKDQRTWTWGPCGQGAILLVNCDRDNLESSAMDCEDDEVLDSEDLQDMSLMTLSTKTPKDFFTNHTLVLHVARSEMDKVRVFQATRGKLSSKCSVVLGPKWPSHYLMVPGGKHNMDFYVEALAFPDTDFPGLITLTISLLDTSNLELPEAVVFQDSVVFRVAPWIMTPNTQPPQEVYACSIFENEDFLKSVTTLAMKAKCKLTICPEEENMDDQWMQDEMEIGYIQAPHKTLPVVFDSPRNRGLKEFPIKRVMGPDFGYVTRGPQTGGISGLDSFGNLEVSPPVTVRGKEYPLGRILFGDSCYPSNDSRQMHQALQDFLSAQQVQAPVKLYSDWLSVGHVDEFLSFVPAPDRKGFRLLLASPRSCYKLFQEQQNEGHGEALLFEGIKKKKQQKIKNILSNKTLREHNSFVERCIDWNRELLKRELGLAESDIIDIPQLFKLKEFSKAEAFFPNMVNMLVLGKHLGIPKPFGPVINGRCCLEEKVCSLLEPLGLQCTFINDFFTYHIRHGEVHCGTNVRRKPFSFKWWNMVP
Chain of Protein-arginine deiminase type-1 (Homo sapiens) (Q9ULC6 whole entry, looked up): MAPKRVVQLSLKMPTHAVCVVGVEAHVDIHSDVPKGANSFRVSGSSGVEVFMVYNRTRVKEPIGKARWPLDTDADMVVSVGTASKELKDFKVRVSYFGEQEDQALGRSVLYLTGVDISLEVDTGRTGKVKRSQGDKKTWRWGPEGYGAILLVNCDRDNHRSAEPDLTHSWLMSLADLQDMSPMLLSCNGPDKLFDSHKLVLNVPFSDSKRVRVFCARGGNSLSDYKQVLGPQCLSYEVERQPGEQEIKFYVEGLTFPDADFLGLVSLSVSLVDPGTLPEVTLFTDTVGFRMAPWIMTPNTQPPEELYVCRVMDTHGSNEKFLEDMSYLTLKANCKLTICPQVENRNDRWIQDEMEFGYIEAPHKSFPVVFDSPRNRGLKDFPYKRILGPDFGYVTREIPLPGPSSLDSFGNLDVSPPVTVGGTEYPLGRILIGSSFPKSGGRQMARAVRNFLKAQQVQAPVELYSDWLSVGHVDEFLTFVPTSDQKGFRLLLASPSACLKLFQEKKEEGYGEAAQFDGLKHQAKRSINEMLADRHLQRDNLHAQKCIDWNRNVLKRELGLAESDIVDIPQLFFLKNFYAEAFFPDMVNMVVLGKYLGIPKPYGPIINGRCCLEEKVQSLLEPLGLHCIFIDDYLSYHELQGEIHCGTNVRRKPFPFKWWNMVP

One may read the inhibition as the change of the read-out against control, counted positive when it falls. For the molecule `NC1=C(N)C(=O)c2ccccc2C1=O`, the inhibition was 22% (inactive) in experiment [1], 28% (inactive) in experiment [2], 44% (inactive) in experiment [3] and 43% (inactive) in experiment [4].
As to `COc1ccc2ncccc2c1[N+](=O)[O-]`, the inhibition in experiment [1] is -12% (inactive); in experiment [2] it was 17% (inactive); in experiment [3], 19% (inactive).
On the same counts, the results for `COC(=O)c1cccc(-c2ccc3c(n2)C(=O)C(N)=CC3=O)n1` are 75%, 92% and 84%.
On the same counts, the results for `COC(=O)c1nc(C(=O)OC)c(NC(C)=O)c(-c2ccccc2Br)c1C` are -20% (inactive), -19% (inactive) and -30% (inactive).
On the same counts, the results for `COC(=O)c1cccc(-c2ccc3ccc(Br)c(O)c3n2)n1` are -5% (inactive), -22% (inactive) and -28% (inactive).
For `NC1=CC(=O)c2cccnc2C1=O`, the inhibition in experiment [1] was 70%; in experiment [2], 89%; in experiment [3], 100%; in experiment [4], 99%.
Take `COC(=O)c1nc(C(=O)OC)c(N)c(-c2ccccc2Br)c1C`: the inhibition is -6% (inactive) in experiment [1], -22% (inactive) in experiment [2] and -30% (inactive) in experiment [3].
As to `COC1=C(N)C(=O)c2ncccc2C1=O`, the inhibition in experiment [1] is 57%; in experiment [2], 78%; in experiment [3] it was 100%; in experiment [4], 87%.
Regarding `COC(=O)c1cc(-c2ccccc2)c(C(=O)OC)c(-c2ccc3ccccc3n2)n1`, the inhibition was -20% (inactive) in experiment [1], -18% (inactive) in experiment [2] and 16% (inactive) in experiment [3].
In the case of `NC1=CC(=O)c2ccc(-c3cc(C(=O)O)ccc3N)nc2C1=O`, the inhibition in experiment [1] is -13% (inactive); in experiment [2], -19% (inactive); in experiment [3], 8% (inactive); in experiment [4], 13% (inactive).
On to `COC(=O)c1nc(-c2ccc3c(n2)C(=O)C(Br)=CC3=O)c2[nH]c3ccccc3c2c1C`, for which the results for the inhibition in experiment [1], in experiment [2] and in experiment [3] were -24% (inactive), -15% (inactive) and -16% (inactive), respectively.
On the same counts, the results for `CCOC(=O)c1nc(C(=O)OCC)c(C(=O)OCC)c(-c2ccc(OC)c(OC)c2OCc2ccccc2)c1C` are -15% (inactive), -31% (inactive) and -7% (inactive).
On the same counts, the results for `O=C(O)c1cccc(-c2ccc3ccc(Br)c(OCc4ccccc4)c3n2)n1` are -23% (inactive), -18% (inactive) and -7% (inactive).
Consider `COC1=C(Br)C(=O)c2nc(-c3ccccn3)ccc2C1=O`, for which the inhibition in experiment [1] is 50%; in experiment [2], 62%; in experiment [3] it was 100%; in experiment [4], 91%.
On the same counts, the results for `COC1=CC(=O)c2nc(C#N)ccc2C1=O` are 68%, 88%, 99% and 97%.
On the same counts, the results for `O=C1C(Br)=CC(=O)c2ncccc21` are -57% (inactive), 12% (inactive), 10% (inactive) and 10% (inactive).
With `NC1=CC(=O)c2ccc(-c3ccccn3)nc2C1=O`, the figures for the inhibition in experiment [1], in experiment [2] and in experiment [3] were 73%, 101% and 90%, respectively.
As for `COC(=O)c1nnc(C(=O)OC)c(-c2ccc3ccccc3n2)n1`, the inhibition was -41% (inactive) in experiment [1], -13% (inactive) in experiment [2] and 24% (inactive) in experiment [3].
On the same counts, the results for `COC(=O)c1nc(C(C)=O)c2[nH]c3ccccc3c2c1C` are 5% (inactive), -29% (inactive) and -20% (inactive).
On the same counts, the results for `COC(=O)c1cccc(-c2ccc3c(n2)C(=O)C(Br)=CC3=O)n1` are 0% (inactive), -26% (inactive) and -43% (inactive).
On the same counts, the results for `COC(=O)c1nnc(C(=O)OC)c(-c2ccc3cc(OC)ccc3n2)n1` are -21% (inactive), -14% (inactive) and 15% (inactive).
On to `NC1=CC(=O)c2ccc(-c3cccc(C(=O)O)n3)nc2C1=O`, for which the inhibition was 71% in experiment [1], 85% in experiment [2], 97% in experiment [3] and 98% in experiment [4].
On the same counts, the results for `COC1=C(I)C(=O)c2nc(C#N)ccc2C1=O` are 60%, 63%, 98% and 97%.
On the same counts, the results for `O=C1C=C(Br)C(=O)c2ncccc21` are -17% (inactive), 14% (inactive), 76% and 56%.
In the case of `COc1ccc2nc(C#N)ccc2c1`, the inhibition was -37% (inactive) in experiment [1], 35% (inactive) in experiment [2] and 8% (inactive) in experiment [3].
On the same counts, the results for `COC1=C(Br)C(=O)c2ncccc2C1=O` are 75%, 88% and 7% (inactive).
On the same counts, the results for `COC(=O)c1nnc(C(=O)OC)c(-c2ccc3c([N+](=O)[O-])c(OC)ccc3n2)n1` are -38% (inactive), 7% (inactive) and 18% (inactive).
On to `O=C1C(O)=C(O)C(=O)c2ncccc21`, for which the inhibition in experiment [1] was 39% (inactive); in experiment [2], 41% (inactive); in experiment [3] it was 96%; in experiment [4], 83%.
Regarding `COc1ccc2nc(C#N)ccc2c1[N+](=O)[O-]`, the inhibition in experiment [1] was -24% (inactive); in experiment [2], 2% (inactive); in experiment [3], 16% (inactive).
